Activity calls are given as the source filed them. No cut-off for these calls is given here.
Assays:
[1] = Membrano-lytic effect in mammalian membrane mimic DOPC/cholesterol (10:1) large unilamellar vesicles assessed as calcein leakage measured at 50 microg/ml measured after 100 mins by multimode microplate reader assay; format: cell membranes; settings: dose 50.0 µg/ml
Procedure, shortened: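 Calcein (70 mM) loaded into extruded 100 nm LUVs: DOPC:DOPG 7:3 (w/w) as the bacterial mimic, DOPC/cholesterol 10:1 (w/w) as the mammalian mimic. Free dye removed by gel filtration. Liposomes at 40 μM final lipid in PBS mixed 1:1 with peptide (5–50 μg/mL). Fluorescence (ex 490/em 520 nm) read every 10 min for 100 min; Triton X-100 defines 100% release. Triplicate.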

Staphylococcus aureus [2] = test: Induction of resistance development in Staphylococcus aureus ATCC 29213 assessed as increase in MIC by microtiter plate reader assay; format: functional, organism-based
Procedure, shortened: (§1)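 Serial passage resistance assay with 2-fold microdilution MICs in 96-well plates. Each passage takes the well with the highest concentration still permitting growth, adjusts it to 0.5 McFarland, and dilutes it to a final 5 × 10^5 CFU/mL for the next passage. Eighteen passages; MIC recorded at each. Triplicate.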

Staphylococcus aureus [3] = test: Induction of resistance development in methicillin resistant Staphylococcus aureus ATCC BAA-1556 assessed as increase in MIC by microtiter plate reader assay; format: functional, organism-based; procedure, shortened: as §1
Escherichia coli [4] = test: Induction of resistance development in Escherichia coli ATCC 25922 assessed as increase in MIC by microtiter plate reader assay; format: functional, organism-based
Escherichia coli [5] = test: Induction of resistance development in Escherichia coli ATCC BAA-2452 assessed as increase in MIC by microtiter plate reader assay; format: functional, organism-based; procedure, shortened: as §1
Staphylococcus aureus [6] = test: Antibacterial activity against methicillin resistant Staphylococcus aureus ATCC BAA-1556 incubated for 24 hrs by checkerboard assay; format: functional
Pseudomonas aeruginosa = test: Antibacterial activity against Pseudomonas aeruginosa ATCC […] incubated for 24 hrs by checkerboard assay; format: functional
Klebsiella pneumoniae = test: Antibacterial activity against Klebsiella pneumoniae ATCC BAA-1705 incubated for 24 hrs by checkerboard assay; format: functional
[7] = Hemolytic activity in human RBC incubated for 2 hrs by spectrophotometric assay; format: toxicity, cell-based, Erythrocyte; settings: human red blood cells (RBC)
Procedure, shortened: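 Human RBCs with buffy coat removed, washed in PBS pH 7.4. Two-fold peptide dilutions in PBS mixed 1:1 with 4% (v/v) RBC suspension. Incubation 2 h at 37 °C without agitation, then centrifugation. Supernatant hemoglobin read at 567 nm. PBS set 0% and 1% Triton X-100 set 100% lysis. Triplicate.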

[8] = Therapeutic index, ratio of HC50 for human RBC to MIC for methicillin resistant Staphylococcus aureus ATCC BAA-1556
Procedure, shortened: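 Human RBCs washed in PBS pH 7.4 and mixed 1:1 with two-fold peptide dilutions (4% v/v suspension), 2 h at 37 °C. Hemoglobin in supernatant read at 567 nm against PBS (0%) and 1% Triton X-100 (100%). HC50 is the concentration giving 50% hemolysis. Index is HC50 divided by MIC against MRSA.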

CCCCCCCCCC(=O)N[C@@H](Cc1c[nH]c2ccccc12)C(=O)N[C@H](CC(N)=O)C(=O)N[C@@H](CC(=O)O)C(=O)N[C@@H]1C(=O)NCC(=O)N[C@@H](CCCN)C(=O)N[C@@H](CC(=O)O)C(=O)N[C@H](C)C(=O)N[C@@H](CC(=O)O)C(=O)NCC(=O)N[C@H](CO)C(=O)N[C@@H]([C@H](C)CC(=O)O)C(=O)N[C@@H](CC(=O)c2ccccc2N)C(=O)O[C@@H]1C
Activity [1]: 7%
Activity (Staphylococcus aureus [2]): Active
Activity (Staphylococcus aureus [3]): Active
Activity (Escherichia coli [4]): Active
Activity (Escherichia coli [5]): Active

C[C@@H](O)[C@H]1C(=O)N2C(C(=O)O)=C(S[C@@H]3CN[C@H](C(=O)N(C)C)C3)[C@H](C)[C@H]12 [MEROPENEM]
MIC (Staphylococcus aureus [6]): 32 µg/mL
MIC (Pseudomonas aeruginosa): 32 µg/mL
MIC (Klebsiella pneumoniae): 256 µg/mL

N=C(N)NCCC[C@@H]1NC(=O)[C@H](CCCNC(=N)N)NC(=O)[C@H](CCCNC(=N)N)NC(=O)[C@H](Cc2c[nH]c3ccccc23)NC(=O)[C@H](Cc2c[nH]c3ccccc23)NC(=O)[C@H](Cc2c[nH]c3ccccc23)NC(=O)[C@H](Cc2c[nH]c3ccccc23)NC(=O)[C@H](Cc2c[nH]c3ccccc23)NC(=O)[C@H](CCCNC(=N)N)NC1=O
HC50 at 2 h [7]: 100 µg/mL
TI [8]: 12.5
